Experimental data as given in ChEMBL document CHEMBL1132244, “Benzodiazepine receptor ligands. 4. Synthesis and pharmacological evaluation of 3-heteroaryl-8-chloropyrazolo[5,1-c][1,2,4] benzotriazine 5-oxides” (J Med Chem, 1999).

Columns and labels:
[1] = test system: Mus musculus; assay: The antianxiety activity for the compound at a dose of 3 mg/kg was evaluated as number of crosses by mice in the light/dark box experiment.; assay type: functional
[2] = test system: Mus musculus; assay: The percentage time in light by the animals was calculated for the compound at a dose of 0.3 mg/kg in the light/dark box experiment.; assay type: functional
[3] = test system: Mus musculus; assay: The antianxiety activity for the compound at a dose of 1 mg/kg was evaluated as number of crosses by mice in the light/dark box experiment.; assay type: functional
[4] = test system: Mus musculus; assay: The percentage time in light by the animals was calculated for the compound at a dose of 3 mg/kg in the light/dark box experiment.; assay type: functional
[5] = test system: Mus musculus; assay: Muscle relaxant effect measured by rotarod test at 0.3 mg/Kg dose in mice; assay type: functional
[6] = test system: Mus musculus; assay: Muscle relaxant effect measured by rotarod test at 3 mg/Kg dose in mice; assay type: functional
[7] = test system: Mus musculus; assay: The antianxiety activity for the compound at a dose of 0.3 mg/kg was evaluated as number of crosses by mice in the light/dark box experiment. p<0.05; assay type: functional
[8] = test system: Mus musculus; assay: The percentage time in light by the animals was calculated for the compound at a dose of 1 mg/kg in the light/dark box experiment*** indicates P<0.001.; assay type: functional
[9] = test system: Mus musculus; assay: Muscle relaxant effect measured by rotarod test at 0.1 mg/Kg dose in mice; assay type: functional
[10] = test system: Mus musculus; assay: Muscle relaxant effect measured by rotarod test at 1 mg/Kg dose in mice; assay type: functional
[11] = target: T1, GABA-A receptor; anion channel (Bos taurus) (UniProt P10063+P08220+P20237+P08219+P10064+P22300); assay: Percentage inhibition of [3H]Ro-151788 binding to GABA-A benzodiazepine receptor in bovine brain membrane at 10 uM; assay type: cell membranes
Summary of the method: (§1)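 Washed bovine cerebral cortex membranes, with endogenous GABA removed by Triton X-100/37 °C washes, incubated with ~0.2 nM [3H]Ro15-1788 (Kd 0.60 nM) in 50 mM Tris-citrate pH 7.4 for 90 min at 0 °C, then filtered. Nonspecific binding defined with 10 μM diazepam. Screening at 10 μM; Ki from IC50 by Cheng–Prusoff; five determinations, mean ± SEM.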

[12] = target: GABA-A receptor; anion channel; assay: Displacement of [3H]Ro-151788 from GABA-A benzodiazepine receptor of bovine brain membranes; assay type: cell membranes, Bos taurus; summary of the method: as §1
[13] = target: T1, GABA-A receptor; anion channel (Bos taurus); assay: The GABA ratio (GR) = IC50 compound + 10 uM GABA, performed in five independent experiments was calculated for the compound.; assay type: protein-complex assay
Summary of the method: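 [3H]Ro15-1788 displacement from GABA-depleted bovine cortex membranes (0.2 nM ligand, 90 min, 0 °C, Tris-citrate pH 7.4). IC50 measured without and with 10 μM GABA and the ratio taken; five independent experiments.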

[14] = target: T1, GABA-A receptor; anion channel (Bos taurus); assay: Percentage inhibition of [3H]Ro-151788 binding to GABA-A central benzodiazepine receptor in bovine brain membrane at 10 uM; assay type: cell membranes; summary of the method: as §1
[15] = species: Mus musculus; assay: Anticonvulsant activity against PTZ induced atacks; assay type: functional
Summary of the method: (§2)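 Male Swiss-Webster mice (22–26 g) received drug in 1% CMC (10 mL/kg) 30 min before the test, or flumazenil 40 min before. Pentylenetetrazole was then given at 75 mg/kg sc, and generalized tonic-clonic seizures were scored over the following 30 min. The incidence of non-convulsing mice was analysed by χ² test.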

[16] = species: Mus musculus; assay: Antianxiety activity was measured based on light/dark box thus calculated no of crosses of mice; assay type: functional
[17] = species: Mus musculus; assay: Muscle relaxant effect measured by rotarod test; assay type: functional
[18] = species: Mus musculus; assay: Antianxiety activity was measured based on light/dark box thus calculated % time in light of mice; assay type: functional
[19] = test system: Mus musculus; assay: Anticonvulsant activity against PTZ induced seizures at 100 mg/kg dose with 1 mg/kg Diazepam; assay type: functional
[20] = test system: Mus musculus; assay: Antianxiolytic activity in mice as percent time in light of light/dark box at 100 mg/kg 13c and 1 mg/kg Diazepam; assay type: functional
[21] = test system: Mus musculus; assay: Antianxiolytic activity in mice as no of crosses on light/dark box at 100 mg/kg 13c and 1 mg/kg Diazepam; assay type: functional
[22] = test system: Mus musculus; assay: Muscle relaxant effect in rotarod test at 100 mg/kg 13c and 0.3 mg/kg Diazepam; assay type: functional
[23] = test system: Mus musculus; assay: Muscle relaxant effect in rotarod test at 100 mg/kg 13c and 1 mg/kg Diazepam; assay type: functional
[24] = test system: Mus musculus; assay: Anticonvulsant activity against PTZ induced seizures in mice at 100 mg/kg dose with 0.3 mg/kg Diazepam; assay type: functional
[25] = test system: Mus musculus; assay: Antianxiety activity was measured based on light/dark box thus calculated no of crosses of mice at 100 mg/kg dose Flumazenil and 1 mg/kg Diazepam; assay type: functional
[26] = test system: Mus musculus; assay: Anticonvulsant activity against PTZ induced atacks at 100 mg/kg dose Flumazenil and 0.3 mg/kg Diazepam; assay type: functional; summary of the method: as §2
[27] = test system: Mus musculus; assay: Muscle relaxant effect measured by rotarod test at 100 mg/kg dose Flumazenil and 0.3 mg/kg Diazepam; assay type: functional
[28] = test system: Mus musculus; assay: Antianxiety activity was measured based on light/dark box thus calculated % time in light of mice at 100 mg/kg dose Flumazenil and 1 mg/kg Diazepam; assay type: functional

Q: With `CN1C(=O)CN=C(c2ccccc2)c2cc(Cl)ccc21` [DIAZEPAM] as the compound, how does the No. of crosses [1] read?
A: Its No. of crosses is 16.5.

Q: What about the Time in light [2] of the same compound?
A: Its Time in light is 95.5%.

Q: What about the No. of crosses [3] of the same compound?
A: The No. of crosses was 28.5.

Q: What about the Time in light [4] of the same compound?
A: The Time in light was 211.1%.

Q: What about the No. of falls [5] of the same compound?
A: The No. of falls was 0.56.

Q: And the No. of falls [6]?
A: Its No. of falls is 1.4.

Q: And the No. of crosses [7]?
A: Its No. of crosses is 22.

Q: What about the Time in light [8] of the same compound?
A: The Time in light was 144.9%.

Q: What about the No. of falls [9] of the same compound?
A: Its No. of falls is 0.23.

Q: What about the No. of falls [10] of the same compound?
A: The No. of falls was 0.73.

Q: How did the inhibition [11] turn out when `Nc1cnn2c1n[n+]([O-])c1ccc(Cl)cc12` was run?
A: Its inhibition is 33.9%.

Q: `[O-][n+]1nc2c(-n3cccc3)cnn2c2cc(Cl)ccc21` was tested. Which inhibition [11] did it give?
A: Its inhibition is 87.5%.

Q: What about the Ki [12] of the same compound?
A: The Ki was 61.5 nM.

Q: What about the GR [13] of the same compound?
A: Its GR is 1.24.

Q: For `Clc1ccc2nnc3c(-c4cccs4)cnn3c2c1`, which inhibition [14] is on record?
A: Its inhibition is 66%.

Q: How did the inhibition [11] turn out when `CC(C)(C)OC(=O)Nc1cnn2c1n[n+]([O-])c1ccc(Cl)cc12` was run?
A: The inhibition was 0%.

Q: `CN(C)/C=N/C(=O)c1cnn2c1n[n+]([O-])c1ccc(Cl)cc12` was tested. Which inhibition [11] did it give?
A: The inhibition was 48.9%.

Q: With `CCOC(=O)c1ncn2c1CN(C)C(=O)c1cc(F)ccc1-2` [FLUMAZENIL] as the compound, how does the Attacks [15] read?
A: The Attacks was 0%.

Q: What about the No. of crosses [16] of the same compound?
A: The No. of crosses was 15.2.

Q: What about the No. of falls [17] of the same compound?
A: Its No. of falls is 0.4.

Q: And the Time in flight [18]?
A: Its Time in flight is 114.8%.

Q: `CN1C(=O)CN=C(c2ccccc2)c2cc(Cl)ccc21.[O-][n+]1nc2c(-c3cccs3)cnn2c2cc(Cl)ccc21` was tested. Which Atttacks [19] did it give?
A: Its Atttacks is 100%.

Q: And the Time in flight [20]?
A: Its Time in flight is 130.9%.

Q: What about the No. of crosses [21] of the same compound?
A: Its No. of crosses is 26.6.

Q: What about the No. of falls [22] of the same compound?
A: Its No. of falls is 0.5.

Q: What about the No. of falls [23] of the same compound?
A: Its No. of falls is 0.17.

Q: What about the Atttacks [24] of the same compound?
A: Its Atttacks is 50%.

Q: Which GR [13] does the source give for `CN1C(=O)CN=C(c2ccccc2)c2cc(Cl)ccc21` here?
A: The GR was 1.5.

Q: For `CCOC(=O)c1ncn2c1CN(C)C(=O)c1cc(F)ccc1-2.CN1C(=O)CN=C(c2ccccc2)c2cc(Cl)ccc21`, which No. of crosses [25] is on record?
A: The No. of crosses was 18.6.

Q: What about the Atttacks [26] of the same compound?
A: Its Atttacks is 14.2%.

Q: What about the No. of falls [27] of the same compound?
A: Its No. of falls is 0.46.

Q: What about the Time in flight [28] of the same compound?
A: The Time in flight was 104.1%.

Q: With `O=CNC(=O)c1cnn2c1n[n+]([O-])c1ccc(Cl)cc12` as the compound, how does the inhibition [11] read?
A: The inhibition was 85.5%.

Q: And the Ki [12]?
A: The Ki was 844 nM.

Q: What about the Ratio [13] of the same compound?
A: The Ratio was 2.07.
